Measurements taken from ChEMBL document CHEMBL1145047, “Design, synthesis, and evaluation of substituted phenylpropanoic acid derivatives as human peroxisome proliferator activated receptor activators. Discovery of potent and human peroxisome proliferator activated receptor alpha subtype-selective activators” (J Med Chem, 2003).
Active and inactive are the calls of the source. The rule behind the calls is not given here.

Assays:
[1] = target: T1, Peroxisome proliferator-activated receptor delta (Homo sapiens) (UniProt Q03181); assay: In vitro effective concentration for agonist activity on human Peroxisome proliferator activated receptor delta-GAL4 chimeric receptor in transfected CHO-K1 cells; inactive; type: functional, cell-based
T1 sequence (whole entry): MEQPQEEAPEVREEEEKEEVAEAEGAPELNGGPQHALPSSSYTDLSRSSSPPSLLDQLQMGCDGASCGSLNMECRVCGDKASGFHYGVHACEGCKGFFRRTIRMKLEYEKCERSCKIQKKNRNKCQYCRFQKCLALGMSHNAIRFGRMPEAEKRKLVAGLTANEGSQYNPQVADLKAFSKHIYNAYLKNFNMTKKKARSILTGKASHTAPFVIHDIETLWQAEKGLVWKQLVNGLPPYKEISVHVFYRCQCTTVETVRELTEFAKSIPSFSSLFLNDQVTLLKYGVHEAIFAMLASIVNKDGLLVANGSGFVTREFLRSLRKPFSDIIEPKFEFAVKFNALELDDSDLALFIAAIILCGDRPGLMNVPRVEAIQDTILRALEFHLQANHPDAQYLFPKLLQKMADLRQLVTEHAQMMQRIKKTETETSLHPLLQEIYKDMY
Outline: (§1)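 GAL4–human PPAR LBD chimera, reporter assay in CHO-K1 cells. Cells seeded at 5 × 10⁴/well in Ham's F12 with 10% FCS for 24 h at 37 °C. Cotransfected for 2 h (lipofectamine) per well with 40 ng GAL4/PPAR LBD, 400 ng pFR-Luc and 5 ng pRL-TK. Compounds applied for 20 h at 37 °C, then luciferase read from cell lysates. EC50 is 50% of maximal reporter activity, from curve fit, n = 3.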

[2] = target: T2, Peroxisome proliferator-activated receptor gamma (Homo sapiens) (UniProt P37231); assay: In vitro effective concentration for agonist activity on human Peroxisome proliferator activated receptor gamma-Gal4 chimeric receptor in transfected CHO-K1 cells at 10 uM; type: functional, cell-based
T2 sequence (whole entry): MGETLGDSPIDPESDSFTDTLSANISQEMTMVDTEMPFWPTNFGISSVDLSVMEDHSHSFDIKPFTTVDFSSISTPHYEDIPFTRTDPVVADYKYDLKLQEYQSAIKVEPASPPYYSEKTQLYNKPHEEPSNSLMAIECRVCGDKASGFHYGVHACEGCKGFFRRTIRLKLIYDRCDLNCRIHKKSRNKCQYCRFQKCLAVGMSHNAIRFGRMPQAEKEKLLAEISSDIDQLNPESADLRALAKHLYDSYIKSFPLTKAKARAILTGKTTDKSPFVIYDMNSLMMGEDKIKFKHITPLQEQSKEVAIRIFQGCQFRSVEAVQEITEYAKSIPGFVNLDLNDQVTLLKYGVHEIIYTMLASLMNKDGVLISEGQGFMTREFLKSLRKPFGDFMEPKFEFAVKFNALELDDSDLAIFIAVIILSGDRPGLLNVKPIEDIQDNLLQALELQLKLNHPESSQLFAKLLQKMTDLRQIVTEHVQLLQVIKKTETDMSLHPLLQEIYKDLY

[3] = target: T3, Peroxisome proliferator-activated receptor alpha (Homo sapiens, UniProt Q07869); type: functional, cell-based
T3 sequence (Q07869 whole entry): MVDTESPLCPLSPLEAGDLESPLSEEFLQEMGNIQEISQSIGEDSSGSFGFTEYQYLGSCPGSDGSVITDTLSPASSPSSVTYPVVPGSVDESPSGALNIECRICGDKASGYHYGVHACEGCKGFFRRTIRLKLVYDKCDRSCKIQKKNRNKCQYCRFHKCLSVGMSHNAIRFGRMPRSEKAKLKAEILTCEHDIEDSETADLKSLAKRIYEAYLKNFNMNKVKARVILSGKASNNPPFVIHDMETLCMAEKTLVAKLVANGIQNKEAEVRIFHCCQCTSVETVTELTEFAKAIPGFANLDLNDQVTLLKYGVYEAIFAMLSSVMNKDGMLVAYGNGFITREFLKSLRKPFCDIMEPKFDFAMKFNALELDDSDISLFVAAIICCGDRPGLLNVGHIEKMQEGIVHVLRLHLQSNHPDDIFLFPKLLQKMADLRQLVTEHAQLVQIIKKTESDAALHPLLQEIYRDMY

[4] = target: T1, Peroxisome proliferator-activated receptor delta (Homo sapiens); assay: (§2) Agonist activity on Gal4 chimeric human Peroxisome proliferator activated receptor delta expressed in CHO-K1 cells; type: functional, cell-based; outline: as §1
[5] = target: T4, Peroxisome proliferator-activated receptor gamma (Homo sapiens, UniProt P37231)
T4 sequence (P37231 whole entry): T2 sequence (whole entry)

[6] = target: T5, Peroxisome proliferator-activated receptor delta (Homo sapiens, UniProt Q03181); assay: as §2; type: functional, cell-based
T5 sequence (Q03181 whole entry): T1 sequence (whole entry)

[7] = target: T6, Peroxisome proliferator-activated receptor alpha (Homo sapiens) (UniProt Q07869); assay: Agonist activity on Gal4 chimeric human Peroxisome proliferator activated receptor alpha expressed in CHO-K1 cells; type: functional, cell-based; outline: as §1
T6 sequence (whole entry): T3 sequence (Q07869 whole entry)

[8] = target: T1, Peroxisome proliferator-activated receptor delta (Homo sapiens); assay: In vitro effective concentration for agonist activity on human Peroxisome proliferator activated receptor delta-GAL4 chimeric receptor in transfected CHO-K1 cells at 10 uM; inactive
[9] = target: T1, Peroxisome proliferator-activated receptor delta (Homo sapiens); assay: In vitro effective concentration for agonist activity on human Peroxisome proliferator activated receptor delta-GAL4 chimeric receptor in transfected CHO-K1 cells at 10 uM; inactive; type: functional, cell-based
Rattus norvegicus [10] = assay: In vivo percent reduction on FFA of the rat at 30 mg/kg after 5 days; type: functional
Outline: (§3)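 Male Sprague-Dawley rats, 11 weeks old, fed standard chow and water ad libitum. Drug or vehicle suspended in 0.5% w/v arabic gum and given orally once daily at 0.3, 3 or 30 mg/kg; duration is 4 days in the methods and 5 days in the table. Plasma taken in the fed state. TG, FFA and total cholesterol measured enzymatically. HDL obtained by precipitation; LDL+VLDL = total minus HDL cholesterol. Values are mean percent reduction, N = 5 or 6.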

Rattus norvegicus [11] = assay: In vivo percent reduction on LDL+VLDL of the rat at 30 mg/kg after 5 days; type: functional; outline: as §3
Rattus norvegicus [12] = assay: In vivo percent reduction on TG of the rat at 30 mg/kg after 5 days; type: functional; outline: as §3
Rattus norvegicus [13] = assay: In vivo percent reduction on total cholesterol of the rat at 30 mg/kg after 5 days; type: functional; outline: as §3
[14] = target: T1, Peroxisome proliferator-activated receptor delta (Homo sapiens); assay: In vitro In vitro effective concentration for agonist activity on human Peroxisome proliferator activated receptor delta-GAL4 chimeric receptor in transfected CHO-K1 cells at 10 uM; inactive; type: functional, cell-based

| Compound | IA [2] | EC50 [3] [nM] | IA [4] | also measured |
| --- | --- | --- | --- | --- |
| CCC(Cc1ccc(OC)c(C(=O)NCc2ccc(Cl)cc2)c1)C(=O)O (centres undefined) | inactive | 3000 |  | IA [1]: inactive |
| CCC(Cc1ccc(OC)c(C(=O)NCc2ccc(-c3ccccc3)cc2)c1)C(=O)O (centres undefined) |  |  | inactive | EC50 [5]: 4 µM |
| CCC(Cc1ccc(OC)c(CNCc2ccc(C(F)(F)F)cc2)c1)C(=O)O (centres undefined) | inactive |  |  |  |
| CCC(Cc1ccc(OC)c(C(=O)Nc2ccc(C(F)(F)F)cc2)c1)C(=O)O (centres undefined) | inactive |  | inactive |  |
| COc1ccc(CC(SCc2ccccc2)C(=O)O)cc1C(=O)NCc1ccc(C(F)(F)F)cc1 (centres undefined) | inactive |  | inactive | IA [7]: inactive |
| CCC(Cc1ccc(OC)c(C(=O)NCc2ccc(Oc3ccccc3)cc2)c1)C(=O)O (centres undefined) |  | 90 |  | EC50 [6]: 3 µM; EC50 [5]: 2.4 µM |
| COc1ccc(CC2SC(=O)NC2=O)cc1C(=O)NCc1ccc(C(F)(F)F)cc1 (centres undefined) |  |  |  | IA [8]: inactive |
| CCC(Cc1ccc(OC)c(CC(=O)Nc2ccc(C(F)(F)F)cc2)c1)C(=O)O (centres undefined) | inactive |  | inactive |  |
| COc1ccc(CC(C)(C)C(=O)O)cc1C(=O)NCc1ccc(C(F)(F)F)cc1 | inactive |  | inactive |  |
| CCC(Cc1ccc(OC)c(C(=O)NCc2cccc(C(F)(F)F)c2)c1)C(=O)O (centres undefined) | inactive | 1800 |  | IA [9]: inactive |
| CCC(Cc1ccc(OC)c(CCCc2ccc(C(F)(F)F)cc2)c1)C(=O)O (centres undefined) | inactive |  |  |  |
| COc1ccc(C(=O)O)cc1C(=O)NCc1ccc(C(F)(F)F)cc1 | inactive |  | inactive | IA [7]: inactive |
| CCSC(Cc1ccc(OC)c(C(=O)NCc2ccc(C(F)(F)F)cc2)c1)C(=O)O (centres undefined) |  | 1600 |  | EC50 [6]: 3 µM; EC50 [5]: 2.8 µM |
| COc1ccc(CC(OC)C(=O)O)cc1C(=O)NCc1ccc(C(F)(F)F)cc1 (centres undefined) | inactive |  | inactive |  |
| CCC(Cc1ccc(OC)c(CNC(=O)c2ccc(C(F)(F)F)cc2)c1)C(=O)O (centres undefined) |  |  |  | EC50 [5]: > 10 µM |
| CC(C)(Oc1ccc(CCNC(=O)c2ccc(Cl)cc2)cc1)C(=O)O [BEZAFIBRATE] |  |  |  | EC50 [6]: > 143 µM; Reduction (Rattus norvegicus [10]): 46%; Reduction (Rattus norvegicus [11]): 22%; Reduction (Rattus norvegicus [12]): 41%; Reduction (Rattus norvegicus [13]): 27% |
| CCCCC(Cc1ccc(OC)c(C(=O)NCc2ccc(C(F)(F)F)cc2)c1)C(=O)O (centres undefined) |  |  |  | IA [1]: inactive |
| COc1ccc(CCC(=O)O)cc1C(=O)NCc1ccc(C(F)(F)F)cc1 | inactive |  | inactive |  |
| CCC(Cc1ccc(OC)c(C(=O)CCc2ccc(C(F)(F)F)cc2)c1)C(=O)O (centres undefined) |  |  |  | IA [9]: inactive |
| CCC(Cc1ccc(OC)c(C(=O)NCc2cccc(Oc3ccccc3)c2)c1)C(=O)O (centres undefined) |  | 400 | inactive | EC50 [5]: 6.2 µM |
| COc1ccc(CC(C(=O)O)C(C)C)cc1C(=O)NCc1ccc(C(F)(F)F)cc1 (centres undefined) | inactive |  | inactive |  |
| COc1ccc(CC(C(=O)O)c2ccccc2)cc1C(=O)NCc1ccc(C(F)(F)F)cc1 (centres undefined) | inactive |  | inactive | IA [7]: inactive |
| CCC(Cc1ccc(OC)c(C(=O)NCc2ccccc2)c1)C(=O)O (centres undefined) |  | 2300 |  | IA [9]: inactive; EC50 [5]: 10 µM |
| CCC(CC)(Cc1ccc(OC)c(C(=O)NCc2ccc(C(F)(F)F)cc2)c1)C(=O)O | inactive |  | inactive |  |
| CCC(Cc1ccc(OC)c(C(=O)NCc2ccccc2OC)c1)C(=O)O (centres undefined) | inactive | 9400 | inactive |  |
| CCC(Cc1ccc(OC)c(C(=O)NCCc2ccc(C(F)(F)F)cc2)c1)C(=O)O (centres undefined) | inactive |  |  |  |
| CCC(Cc1ccc(OC)c(C(=O)NCc2ccc(OCc3ccccc3)cc2)c1)C(=O)O (centres undefined) | inactive | 1500 | inactive |  |

Now from value to compound, other results behind:

| IA [2] | EC50 [3] [nM] | IA [4] | Compound | also measured |
| --- | --- | --- | --- | --- |
| inactive |  |  | COc1ccc(CC(C)C(=O)O)cc1C(=O)NCc1ccc(C(F)(F)F)cc1 (centres undefined) |  |
| inactive | 1200 |  | CCC(Cc1ccc(OC)c(C(=O)NCc2ccc(OC)cc2)c1)C(=O)O (centres undefined) | EC50 [6]: 6.6 µM |
| inactive |  | inactive | CCC(Cc1ccc(OC)c(NC(=O)Cc2ccc(C(F)(F)F)cc2)c1)C(=O)O (centres undefined) |  |
| inactive |  | inactive | CCC(Cc1ccc(OC)c(NC(=O)Nc2ccc(C(F)(F)F)cc2)c1)C(=O)O (centres undefined) | IA [7]: inactive |
| inactive |  | inactive | CCC(Cc1ccc(OC)c(C(=O)N(C)Cc2ccc(C(F)(F)F)cc2)c1)C(=O)O (centres undefined) | IA [7]: inactive |
|  | 5600 | inactive | CCC(Cc1ccc(OC)c(C(=O)NCc2ccc(CCc3ccccc3)cc2)c1)C(=O)O (centres undefined) | EC50 [5]: 5.4 µM |
|  | 2700 | inactive | CCC(Cc1ccc(OC)c(C(=O)NCc2ccc(OCCc3ccccc3)cc2)c1)C(=O)O (centres undefined) | EC50 [5]: 3 µM |
|  |  | inactive | COc1ccc(CCCC(=O)O)cc1C(=O)NCc1ccc(C(F)(F)F)cc1 |  |
| inactive |  | inactive | COc1ccc(CC(Oc2ccccc2)C(=O)O)cc1C(=O)NCc1ccc(C(F)(F)F)cc1 (centres undefined) | IA [7]: inactive |
| inactive |  |  | COc1ccc(CC(=O)O)cc1C(=O)NCc1ccc(C(F)(F)F)cc1 | IA [14]: inactive; IA [7]: inactive |
| inactive |  |  | CCC(Cc1ccc(OC)c(OCCc2ccc(C(F)(F)F)cc2)c1)C(=O)O (centres undefined) |  |
| inactive | 43 |  | CCC(Cc1ccc(OC)c(C(=O)NCc2ccc(OC(F)(F)F)cc2)c1)C(=O)O (centres undefined) | EC50 [6]: 0.9 µM |
|  | 3100 | inactive | CCC(Cc1ccc(OC)c(C(=O)NCc2cccc(OC)c2)c1)C(=O)O (centres undefined) |  |
| inactive |  | inactive | COc1ccc(CC(Sc2ccccc2)C(=O)O)cc1C(=O)NCc1ccc(C(F)(F)F)cc1 (centres undefined) | IA [7]: inactive |
| inactive |  | inactive | CCC(Cc1ccc(OC)c(C(=O)NCc2ccccc2Oc2ccccc2)c1)C(=O)O (centres undefined) | IA [7]: inactive |
| inactive |  |  | CCCC(Cc1ccc(OC)c(C(=O)NCc2ccc(C(F)(F)F)cc2)c1)C(=O)O (centres undefined) |  |
